Compound activity (PubChem)
TAAR1 ag – agonists of human TAAR1. CHO RD-HGA16 TAAR1, Fluo-8 calcium fluorescence; vehicle wells 0%, saturating PEA agonist 100%. Q96RJ0. hit rate 0.99% among 360,000. activation, % at 3 µM;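 active = activation above the mean activation of all test compounds in the run plus 3 SD, cut at about 38% in these data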
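System: CHO-derived RD-HGA16 cells with stable Gα16 and human TAAR1. Times: 17-24 h plating, Fluo-8 75 min 37 °C, 30 min RT. Measured by: calcium-sensitive Fluo-8 signal, excitation 470-495, emission 515-575 nm. Read-out basis: % activation relative to PEA EC100 response. Control set: DMSO and PEA EC100. Repeats: no replicates (n 1).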
TAAR1 antag – human TAAR1 antagonism. hit rate 1.5% among 360,000. Q96RJ0. inhibition, % at 3 µM. CHO RD-HGA16 TAAR1, Fluo-8 calcium fluorescence, antagonist. AID 624466;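 active = inhibition above a per-plate cutoff, the mean inhibition of test compounds on that plate plus 3 SD, cut at about 49% in these data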;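 note: 0% = DMSO plus EC80 beta-PEA response and 100% = DMSO alone without agonist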
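test system = CHO RD-HGA16 cells bearing hTAAR1 | replication = singlicate | controls = DMSO-only wells and EC80 β-PEA-stimulated wells | reagent = EC80 β-phenethylamine stimulus | read-out basis = percent inhibition of PEA-evoked calcium signal, max/basal emission ratio | schedule = seeding 17-24 h prior, 75-min 37 °C, 30-min RT dye loading | signal = kinetic Fluo-8 calcium fluorescence measurement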
m5-HT2A agonist – mouse HTR2A agonism via beta-arrestin recruitment; P35363; CHO-K1 mHTR2A beta-arrestin complementation, luminescence; percent of 30 µM serotonin response; activation, % at 7.6 µM; hit rate 0.66% among 360,000; AID 624169;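 active = activation above a run cutoff, the mean activation of all tested compounds plus 3 SD, cut at about 14% in these data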;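 note: 0% = plate median of compound wells and 100% = 30 µM serotonin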
Target sequence (P35363 whole entry, looked up): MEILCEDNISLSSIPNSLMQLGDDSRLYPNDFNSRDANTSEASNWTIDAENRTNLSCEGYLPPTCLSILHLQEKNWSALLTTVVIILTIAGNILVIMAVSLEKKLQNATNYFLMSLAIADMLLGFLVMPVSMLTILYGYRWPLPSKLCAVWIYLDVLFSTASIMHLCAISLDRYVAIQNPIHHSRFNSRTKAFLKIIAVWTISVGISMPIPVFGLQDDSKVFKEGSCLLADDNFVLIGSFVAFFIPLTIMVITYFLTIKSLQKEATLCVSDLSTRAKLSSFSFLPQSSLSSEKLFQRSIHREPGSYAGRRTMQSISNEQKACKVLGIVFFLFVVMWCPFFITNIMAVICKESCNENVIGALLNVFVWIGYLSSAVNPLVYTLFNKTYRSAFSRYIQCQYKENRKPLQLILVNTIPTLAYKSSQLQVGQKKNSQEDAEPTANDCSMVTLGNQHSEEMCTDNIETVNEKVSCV
CHRM1 agonist – human M1 muscarinic receptor agonism; P11229; CHO-K1 hM1, Fluo-8 calcium fluorescence, agonist mode; 0% DMSO, 100% acetylcholine EC100; activation, % at 3 µM; hit rate 0.33% among 360,000; AID 588814;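 active = activation above the run's mean compound activation plus 3 SD, cut at about 16% in these data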;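 note: peak over basal fluorescence ratio within a 140 s kinetic read after compound addition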
M1 PAM – potentiates human M1 receptor response to acetylcholine. P11229. CHO-K1 hM1, Fluo-8 calcium fluorescence, ACh EC20; 0% = ACh EC20, 100% = maximal ACh. activation, % at 3 µM. hit rate 0.088% among 360,000. AID 588819; in the data active = activation above about 19%, passing the limit was not always enough
M1 antag – blocks human M1 muscarinic receptor | inhibition, % at 3 µM | P11229 | CHO-K1 hM1, Fluo-8 calcium fluorescence, ACh EC80 antagonist | hit rate 1.3% among 360,000;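 active = percent inhibition above its own plate's cutoff, namely the mean of that plate's compound wells plus 3 SD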;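 note: peak over basal fluorescence ratio during 140 s after agonist addition; 0% = ACh EC80 plus DMSO and 100% = DMSO alone without agonist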
The depositor's hits bear a star; / = no result given. This is a sample that favours compounds with a hit; in the whole collection about 3.9% have one here.

SMILES	TAAR1 ag	TAAR1 antag	m5-HT2A agonist	CHRM1 agonist	M1 PAM	M1 antag
Cc1c(CCOC(=O)C23CC4CC(CC(C)(C4)C2)C3)sc[n+]1Cc1ccccc1	15.3	-0.4	-7.9	-5.4	-22.7	99.8*
Cc1ccccc1C(=O)Nc1ccc(N2CCCC2)cc1	14.4	54.0*	-3.1	-2.4	-8.1	30.1
Cc1cc(C)n(-c2nc(Nc3ccccc3)nc(-n3nc(C)cc3C)n2)n1	6.3	7.6	-0.2	-5.4	-0.3	-3.4
Cc1[nH]c(=S)[nH]c(=O)c1Cc1c(O)ccc2ccccc12	1.6	-5.5	1.4	35.0*	27.4*	-10.8
CCN(CC)S(=O)(=O)c1ccc(NC(=O)C2c3ccccc3Oc3ccccc32)cc1	41.3*	20.9	-6.0	19.8*	1.1	8.1
CCO[C@@H]1OC(C(=O)NCc2ccccc2)=C[C@H](c2csc3ccccc23)[C@H]1CCCO	24.7	54.2*	-4.0	-1.2	-13.6	14.8
O=C(N/N=C/c1ccc(O)cc1)c1ccc(NC(=O)c2ccccc2Br)cc1	3.3	37.0	1.2	-1.0	-1.5	9.0
CCOC(=O)N1CCC(N2CCN(S(=O)(=O)c3ccc(Cl)cc3)CC2)CC1	4.8	9.0	1.1	39.4*	-14.9	-0.9
CC(C)NCc1cc(Br)ccc1OCc1ccccc1	42.6*	14.7	-7.3	34.4*	-16.9	29.1
Cc1[nH]nc2c1C(=O)CC(C)(C)C2	5.5	-0.3	2.6	4.2	21.0*	-32.8
O=C1C(Oc2ccccc2)C(c2ccc3c(c2)OCO3)N1CCc1ccc(F)cc1 (stereo not drawn)	1.0	10.2	1.9	-7.0	-1.6	9.5
c1ccc(CCCCN2CCN=C2Nc2ccccc2)cc1	8.2	6.2	-7.3	-10.8	-16.5	28.9
C[C@]12CCC(=O)C[C@@H]1CC[C@@H]1[C@@H]2CC[C@]2(C)[C@@H](C(=O)COC(=O)CCC(=O)O)CC[C@@H]12	11.4	0.3	11.1	-3.3	6.6	-10.9
CCO[C@H]1OC(C(=O)N2CCOCC2)=C[C@@H](c2ccccc2)[C@@H]1CCCO	2.6	-1.4	0.0	-9.2	-21.9	66.9*
CCOc1ccc(/C=C2/SC(=S)N(C(C(=O)O)c3ccccc3)C2=O)cc1OCC (stereo not drawn)	5.5	17.4	-1.2	-3.7	10.6	-6.1
Cc1[nH]c2ccccc2c1CC(=O)Nc1ccc(Nc2cccnc2)c(-c2ccc(Cl)c(Cl)c2)c1	2.1	10.2	/	/	/	/
CCc1ccc2oc(-c3cccc(NC(=O)c4cccnc4)c3)nc2c1	15.4	49.1*	10.3	-0.8	-4.5	20.4
CCN(CC)S(=O)(=O)c1ccc(NC(=O)Nc2cccc(C(F)(F)F)c2)cc1	26.7	9.0	-5.7	2.3	-10.6	29.6*
CN(C)CCC(O)(c1ccccc1)c1ccccc1	/	/	-5.4	-15.4	-35.3	66.6*
Cn1c(=O)n(C)c2cc([N+](=O)[O-])c(N3CCN(S(C)(=O)=O)CC3)cc21	2.0	-5.7	0.8	-2.3	8.2	-2.3
Cc1cccc(Cl)c1OCCCN1CCOCC1	4.0	-13.2	4.0	-2.9	2.6	32.2*
CCN(CC)S(=O)(=O)c1cc(NC(=O)c2cc(-c3ccccn3)nc3ccccc23)ccc1C	15.8	55.2*	-2.7	-1.3	-8.1	30.1
CC(c1ccccc1)N(CCC(c1ccccc1)C1CCOC(C)(C)C1)C(=O)c1ccco1 (stereo not drawn)	2.9	25.9	-4.3	-6.0	-6.5	4.9
CCOC(=O)C1(C(=O)OCC)NC(=O)CC1C(C)C (stereo not drawn)	0.6	-7.5	0.5	0.5	2.4	-7.2
CCCNC(=O)C(NS(=O)(=O)c1cccc2nsnc12)c1ccccc1 (stereo not drawn)	2.4	-26.3	4.8	-1.2	-0.7	10.6
SMILES	TAAR1 ag	TAAR1 antag	m5-HT2A agonist	CHRM1 agonist	M1 PAM	M1 antag
CN(C)c1ccc(-c2csc(C(C)(O)c3ccccc3)n2)cc1 (stereo not drawn)	1.7	11.2	-7.8	-3.6	-12.8	9.6
CS(=O)(=O)Cc1ccc(C(=O)N2CCN(C(=O)c3cccs3)CC2)cc1	4.2	7.0	-0.4	-5.1	2.5	-2.5
CC1(C)c2[nH]c3ccccc3c2C[C@H]2C(=O)N(Cc3ccccc3F)C(=O)N21	13.3	13.7	3.1	8.9	14.4	-7.5
CCC(C)c1ccccc1OCCCCN1CCCC1 (stereo not drawn)	16.5	-11.2	-2.8	-8.6	-21.9	48.2*
CC(C)=CCc1c(O)cc2oc3c(CC=C(C)C)c(O)c(O)c(CC=C(C)C)c3c(=O)c2c1O	4.5	57.5*	7.1	-0.5	-13.1	16.9
Cn1c(=S)[nH]c(=O)c2ncc(=O)[nH]c21	-0.5	19.9	4.9	-1.7	1.2	8.9
Cc1ccn2c(NCc3ccccc3)c(-c3cccc(SC4CCCCC4)c3)nc2c1	4.2	48.4	-7.3	-7.1	-10.0	10.4
Cc1noc(C)c1C(=O)OCC(=O)NCc1ccccc1	3.6	-15.9	3.5	-2.9	7.2	-7.6
CCOc1ccc(NC(=O)CN(C)C(=O)c2cc3c(s2)CCC(C)C3)cc1OCC (stereo not drawn)	6.0	-21.9	2.6	-6.7	5.0	-7.6
CCN(CC)C(=O)CSc1nc(-c2cccs2)cc(-c2cccs2)c1C#N	4.5	61.1*	-1.4	-2.0	-2.8	13.5
CCN1CCCC1CNCc1ccccc1OCc1ccc(F)cc1 (stereo not drawn)	6.9	7.5	-3.3	-8.7	-19.9	31.7*
Cc1ccc(C(=O)Oc2cc(N)n(S(=O)(=O)c3ccc(C)cc3)n2)cc1	7.0	-19.4	-2.6	-7.8	3.0	-10.4
CC(C)Cn1c(SCC(=O)N2CCN(S(=O)(=O)c3ccccc3)CC2)nc2ccccc21	0.7	29.7	-0.1	-6.4	-21.2	29.6*
O=C(Nc1nc2ccccc2s1)C1c2ccccc2Oc2ccccc21	6.6	14.3	-3.8	-6.5	-10.1	16.6
COc1ccc(-c2sc3ccccc3c2-c2ccc(OCCN(C)C)cc2)cc1	11.3	47.0	-11.6	-5.2	-8.4	17.6
Cc1cc(C)c(C)c(S(=O)(=O)N2CCN(C(=O)c3ccccc3OCc3c(C)noc3C)CC2)c1C	12.4	16.3	-0.1	-5.0	-0.3	-1.8
CC(=O)c1ccc(S(=O)(=O)N2CCN(C(=O)c3ccc(COc4ccccc4)o3)CC2)cc1	7.7	42.2	2.6	-2.3	-11.8	18.4
NC(=O)CC(NC(=O)c1cccc(Br)c1)c1ccc(NC2CCN(Cc3ccccc3)CC2)c([N+](=O)[O-])c1 (stereo not drawn)	0.3	1.8	-1.8	-10.7	-25.8	46.1*
COc1ccccc1N1CCN(c2ncc(C(=O)N3CCN(c4cccc(Cl)c4)CC3)c3ccccc23)CC1	6.1	21.3	-0.6	-2.4	8.8	-8.8
